Source: ChEMBL document CHEMBL2057168, “(1aR,5aR)1a,3,5,5a-Tetrahydro-1H-2,3-diaza-cyclopropa[a]pentalene-4-carboxylic acid (MK-1903): a potent GPR109a agonist that lowers free fatty acids in humans” (J Med Chem, 2012)
Active and inactive are the calls of the source. The rule behind the calls is not given here.

Key:
[1] = Volume of distribution in Sprague-Dawley rat at 2 mg/kg, iv; type: ADME, organism-based; design: dose 2 mg/kg, route intravenous; conditions: in vivo
In short: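 Male Sprague–Dawley rats dosed iv at 2 mg/kg in 80% PEG400/20% phosphate buffered saline. Jugular vein blood was serially sampled over 24 h, and plasma was prepared from sodium heparin blood. Plasma was analysed by HPLC/MS/MS (LLOQ 1 ng/mL, ULOQ 2000 ng/mL).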

[2] = system: Rattus norvegicus; assay: Dose normalized AUC in Sprague-Dawley rat at 10 mg/kg, po; type: ADME, organism-based; design: dose 10 mg/kg, route oral; conditions: in vivo
In short: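 Male Sprague-Dawley rats were dosed at 10 mg/kg po or 2 mg/kg iv in 80% PEG400/20% phosphate-buffered saline, fasted overnight before the oral dose. Jugular blood was sampled serially from 0.25 to 21 h over 24 h, and heparinized plasma was prepared. Drug was assayed by HPLC/MS/MS (quantitation range 1–2000 ng/mL).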

[3] = Volume of distribution in dog; type: ADME, organism-based, Canis lupus familiaris; conditions: in vivo
[4] = Terminal half life in dog; type: ADME, organism-based, Canis lupus familiaris; conditions: in vivo, read-out: beta t1/2 (converted)
[5] = Plasma clearance in rhesus monkey; type: ADME, organism-based, Macaca mulatta
[6] = Oral bioavailability in rhesus monkey; type: ADME, organism-based, Macaca mulatta; conditions: in vivo
[7] = system: Homo sapiens; assay: Antidyslipedic activity in human assessed as decrease in free fatty acid level at 50 to 200 mg, po administered as a single dose measured up to 8 hrs relative to placebo control; type: functional, organism-based
[8] = AUC (0 to 12 hrs) in human at 150 mg, po BID administered on day 1 followed by 2-day wash out period after which dosing continued up to day 11 measured on day 1; type: ADME, organism-based; design: dose 150 mg, time < 12 hr, route oral; conditions: plasma
In short: (§1)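 Double-blind, placebo-controlled, randomized dose-escalation study in healthy male volunteers, six cohorts of eight (six active, two placebo). Oral dose on day 1, two-day washout, then dosing days 4–11; the 200 mg qd cohort was titrated over days 1–4. Venous blood taken predose and at 0.5–12 h on days 1, 4 and 11; plasma drug measured. τ 12 h (bid), 24 h (qd), 8 h (tid), 6 h (qid).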

[9] = AUC (0 to 8 hrs) in human at 150 mg, po TID administered on day 1 followed by 2-days wash out period after which dosing continued up to day 11 measured on day 1; type: ADME, organism-based; design: time < 8 hr, dose 150 mg, route oral; conditions: plasma
In short: (§2)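 Healthy male volunteers, double-blind placebo-controlled randomized dose escalation; cohorts of eight (six active, two placebo). Oral dose on day 1, two-day washout, then dosing days 4–11. Venous blood predose and 0.5, 1, 1.5, 2, 4, 6, 8, 10, 12 h postdose on days 1, 4 and 11 for plasma drug; dosing interval (τ) 12 h for BID, 8 h for TID; Ctrough taken at end of interval.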

[10] = AUC (0 to 6 hrs) in human at 175 mg, po QID administered on day 1 followed by 2-days wash out period after which dosing continued up to day 11 measured on day 1; type: ADME, organism-based; design: time < 6 hr, dose 175 mg, route oral; conditions: plasma; in short: as §1
[11] = AUC (0 to 6 hrs) in human at 175 mg, po QID administered on day 1 followed by 2-days wash out period after which dosing continued up to day 11 measured on day 11; type: ADME, organism-based; design: time < 6 hr, dose 175 mg, route oral; conditions: plasma; in short: as §1
[12] = Tmax in human at 150 mg, po TID administered on day 1 followed by 2-days wash out period after which dosing continued up to day 11 measured on day 11; type: ADME, organism-based; conditions: in vivo
In short: (§3)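 Double-blind, placebo-controlled, randomized multiple oral dose study in healthy male volunteers (cohorts of eight; six active, two placebo). Dose given on day 1, then a two-day washout, then dosing days 4–11; for the QD arm, subjects were titrated over days 1–4. Venous plasma sampled predose and 0.5, 1, 1.5, 2, 4, 6, 8, 10, 12 h postdose on days 1, 4 and 11. Tmax reported as median (min–max).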

[13] = Tmax in human at titreated po dose administered from day 1 to 4 followed by 200 mg, po QD administered up to day 11 measured on day 4; type: ADME, organism-based; conditions: in vivo; in short: as §3
[14] = Apparent half life in human at 50 mg, po BID administered on day 1 followed by 2-day wash out period after which dosing continued up to day 11 measured on day 11; type: ADME, organism-based; conditions: in vivo, read-out: t1/2(app) (converted); in short: as §1
[15] = Apparent half life in human at 150 mg, po BID administered on day 1 followed by 2-day wash out period after which dosing continued up to day 11 measured on day 11; type: ADME, organism-based; conditions: in vivo, read-out: t1/2(app) (converted); in short: as §1
[16] = Apparent half life in human at titreated po dose administered from day 1 to 4 followed by 200 mg, po QD administered up to day 11 measured on day 11; type: ADME, organism-based; conditions: in vivo, read-out: t1/2(app) (converted); in short: as §1
[17] = system: Homo sapiens; assay: Antidyslipidemic activity in human assessed as decrease in free fatty acid level 50 to 150 mg, po BID administered on day 1 followed by 2-days wash out period after which dosing continued up to day 11 measured on day 4 and 11; type: functional, organism-based
In short: (§4)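 Healthy male volunteers in a randomized, double-blind, placebo-controlled multiple-dose study, six active and two placebo subjects per cohort. Oral dosing on day 1, two-day washout, then days 4–11, with titration over days 1–4 for the qd arm.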

[18] = system: Homo sapiens; assay: Antidyslipidemic activity in human assessed as decrease in free fatty acid level 150 mg, po TID administered on day 1 followed by 2-days wash out period after which dosing continued up to day 11 measured on day 4 and 11; type: functional, organism-based; in short: as §4
[19] = system: Homo sapiens; assay: Antidyslipidemic activity in human assessed as decrease in free fatty acid level titreated po dose administered from day 1 to 4 followed by 200 mg, po QD administered up to day 11 measured on day 4 and 11; type: functional, organism-based; in short: as §4
[20] = system: Homo sapiens; assay: Toxicity in human assessed as occurrence of flushing at 10 to >10 mg administered as single dose; type: organism-based; conditions: in vivo
In short: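 Healthy volunteers scored subject-reported flushing with a flushing symptoms questionnaire after single oral doses and during repeat divided daily dosing.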

[21] = Cmax in human at 50 mg, po BID administered on day 1 followed by 2-day wash out period after which dosing continued up to day 11 measured on day 11; type: ADME, organism-based; design: dose 50 mg, route oral; conditions: in vivo
In short: (§5)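 Healthy male volunteers took part in a double-blind, randomized, placebo-controlled dose-escalation study, with cohorts of 8 (6 on drug, 2 on placebo). Each subject got an oral dose on day 1, then a 2-day washout, then dosing on days 4–11. The 200 mg qd group was titrated over days 1–4. Venous plasma was sampled predose and 0.5–12 h postdose on days 1, 4 and 11, and predose on days 5–10 for troughs.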

[22] = Cmax in human at 150 mg, po BID administered on day 1 followed by 2-day wash out period after which dosing continued up to day 11 measured on day 1; type: ADME, organism-based; design: dose 150 mg, route oral; conditions: in vivo; in short: as §1
[23] = Cmax in human at 175 mg, po QID administered on day 1 followed by 2-days wash out period after which dosing continued up to day 11 measured on day 11; type: ADME, organism-based; design: dose 175 mg, route oral; conditions: in vivo; in short: as §5
[24] = Cmin in human at 100 mg, po BID administered on day 1 followed by 2-day wash out period after which dosing continued up to day 11 measured on day 11 at 12 hrs; type: ADME, organism-based; conditions: in vivo, read-out: Cmin; in short: as §2
[25] = Cmin in human at 150 mg, po BID administered on day 1 followed by 2-day wash out period after which dosing continued up to day 11 measured on day 11 at 12 hrs; type: ADME, organism-based; conditions: in vivo, read-out: Cmin; in short: as §5
[26] = Tmax in human at 50 mg, po BID administered on day 1 followed by 2-day wash out period after which dosing continued up to day 11 measured on day 1; type: ADME, organism-based; conditions: in vivo; in short: as §3
[27] = Tmax in human at 100 mg, po BID administered on day 1 followed by 2-day wash out period after which dosing continued up to day 11 measured on day 1; type: ADME, organism-based; conditions: in vivo; in short: as §5

O=C(O)c1n[nH]c2c1C[C@H]1C[C@@H]21
Vd [1]: 0.53 L/kg
AUC/dose [2]: 5.1 µM·kg·h/mg
Vd [3]: 0.41 L/kg
half-life [4]: 204 min
clearance [5]: 5.1 mL/min/kg
bioavailability [6]: 39%
Activity [7]: Active
AUC at 12 h [8]: 0.0977 µM·h
AUC at 8 h [9]: 0.102 µM·h
AUC at 6 h [10]: 0.13 µM·h
AUC at 6 h [11]: 0.123 µM·h
Tmax [12]: 1 h
Tmax [13]: 1.5 h
half-life [14]: 114 min
half-life [15]: 534 min
half-life [16]: 276 min
Activity [17]: Active
Activity [18]: Active
Activity [19]: Active
Activity [20]: Toxic
Cmax [21]: 16.2 nM
Cmax [22]: 41.2 nM
Cmax [23]: 56 nM
concentration at 12 h [24]: 0.104 nM
concentration at 12 h [25]: 0.208 nM
Tmax [26]: 1 h
Tmax [27]: 1 h
